{
  "source": "ChEMBL document CHEMBL2157895",
  "about": "“Selective Dual Inhibitors of the Cancer-Related Deubiquitylating Proteases USP7 and USP47” (ACS Med Chem Lett, 2012)",
  "key": {"[1]": {"biological_target": "T1, Ubiquitin carboxyl-terminal hydrolase 5 (Homo sapiens) (UniProt P45974)", "T1 sequence (whole entry)": "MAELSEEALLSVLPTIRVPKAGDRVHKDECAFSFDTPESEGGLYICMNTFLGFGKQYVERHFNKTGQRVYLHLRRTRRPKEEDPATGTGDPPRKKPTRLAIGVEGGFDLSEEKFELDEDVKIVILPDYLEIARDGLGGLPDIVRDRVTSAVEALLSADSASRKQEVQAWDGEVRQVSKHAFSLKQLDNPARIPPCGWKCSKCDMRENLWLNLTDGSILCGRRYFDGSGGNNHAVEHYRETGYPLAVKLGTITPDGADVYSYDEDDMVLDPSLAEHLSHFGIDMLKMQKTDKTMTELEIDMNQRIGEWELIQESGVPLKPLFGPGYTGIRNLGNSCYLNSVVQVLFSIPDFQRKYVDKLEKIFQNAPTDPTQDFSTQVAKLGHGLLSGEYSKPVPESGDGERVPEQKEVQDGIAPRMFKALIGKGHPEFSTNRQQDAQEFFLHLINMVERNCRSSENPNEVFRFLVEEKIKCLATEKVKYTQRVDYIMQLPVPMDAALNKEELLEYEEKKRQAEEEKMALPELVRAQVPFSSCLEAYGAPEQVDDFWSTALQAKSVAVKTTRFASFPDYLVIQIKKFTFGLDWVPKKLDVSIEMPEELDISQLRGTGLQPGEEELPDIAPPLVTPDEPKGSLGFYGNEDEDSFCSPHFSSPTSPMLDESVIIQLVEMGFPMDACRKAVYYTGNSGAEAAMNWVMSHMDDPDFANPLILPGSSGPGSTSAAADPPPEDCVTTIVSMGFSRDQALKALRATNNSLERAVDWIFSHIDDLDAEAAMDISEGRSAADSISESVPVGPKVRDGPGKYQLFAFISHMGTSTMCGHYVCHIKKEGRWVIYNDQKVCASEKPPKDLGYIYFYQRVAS", "experiment": "Inhibition of USP5 by Ub-CHOP reporter assay"}, "[2]": {"experiment": "Metabolic stability of the compound in rat plasma assessed as compound remaining at 1 uM after 3 hrs", "assay_type": "ADME, cell-free", "conditions": "read-out: Stability"}, "[3]": {"biological_target": "Ubiquitin carboxyl-terminal hydrolase 7 (Homo sapiens, UniProt Q93009)", "sequence (Q93009 whole entry, looked up)": "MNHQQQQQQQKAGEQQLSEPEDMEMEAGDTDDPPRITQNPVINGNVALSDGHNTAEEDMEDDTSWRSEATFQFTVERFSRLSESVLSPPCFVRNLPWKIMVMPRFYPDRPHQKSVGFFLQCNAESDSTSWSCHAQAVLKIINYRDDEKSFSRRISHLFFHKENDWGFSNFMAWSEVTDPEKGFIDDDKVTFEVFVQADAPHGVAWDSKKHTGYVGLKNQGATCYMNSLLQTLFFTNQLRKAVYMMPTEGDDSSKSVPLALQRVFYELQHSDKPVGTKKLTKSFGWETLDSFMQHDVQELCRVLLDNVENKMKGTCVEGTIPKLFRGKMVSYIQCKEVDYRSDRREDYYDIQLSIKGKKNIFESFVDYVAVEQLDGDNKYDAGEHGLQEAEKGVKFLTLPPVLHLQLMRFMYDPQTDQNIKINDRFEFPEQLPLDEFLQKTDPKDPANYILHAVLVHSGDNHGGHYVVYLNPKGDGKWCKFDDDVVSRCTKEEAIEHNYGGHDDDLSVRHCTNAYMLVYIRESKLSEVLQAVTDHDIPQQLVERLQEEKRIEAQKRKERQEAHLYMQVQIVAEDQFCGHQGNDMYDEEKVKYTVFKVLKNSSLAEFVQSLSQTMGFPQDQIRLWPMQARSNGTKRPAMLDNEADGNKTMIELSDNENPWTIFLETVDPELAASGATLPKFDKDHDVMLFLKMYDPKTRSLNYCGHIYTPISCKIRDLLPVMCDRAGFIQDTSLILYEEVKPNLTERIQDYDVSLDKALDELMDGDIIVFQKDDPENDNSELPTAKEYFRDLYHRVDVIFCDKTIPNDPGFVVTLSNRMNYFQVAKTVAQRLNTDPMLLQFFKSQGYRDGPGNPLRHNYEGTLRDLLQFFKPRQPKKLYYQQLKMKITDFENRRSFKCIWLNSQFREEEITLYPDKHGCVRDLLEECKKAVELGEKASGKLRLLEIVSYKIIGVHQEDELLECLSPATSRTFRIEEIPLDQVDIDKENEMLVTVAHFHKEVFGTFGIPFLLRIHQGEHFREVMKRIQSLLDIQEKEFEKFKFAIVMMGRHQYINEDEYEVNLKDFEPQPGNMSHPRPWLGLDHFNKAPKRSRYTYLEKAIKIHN", "experiment": "Inhibition of USP7 in human HCT116 cells assessed as increase in p21 level at 30 uM incubated up to 48 hrs by Western blot analysis relative to control", "assay_type": "cell-based", "conditions": "HCT-116", "in_short": "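HCT-116 human colon cancer cells were incubated with 30 μM compound or with vehicle (0.3% DMSO). Lysates were separated by SDS-PAGE and Western blotted with antibodies to p53 and p21, with actin as the loading standard. Treated cells were compared with DMSO controls.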"}},
  "note": "Activity calls are given as the source filed them. No cut-off for these calls is given here.",
  "data": [
    {"smiles": "CS(=O)(=O)c1ccc(NC(=O)c2cc(C#N)c(Sc3c(Cl)cncc3Cl)s2)cc1", "values": [
      {"measurement": "inhibition", "setting": "[1]", "result": "inactive"},
      {"measurement": "remaining at 3 h, 1 µM", "setting": "[2]", "result": 97, "unit": "%"},
      {"measurement": "inhibition", "setting": "[3]", "result": "Active"}
    ]}
  ]
}
